Active and inactive are the calls of the source. The calls are words filed in the database; no cut-off is given here. Where a SMILES comes first, the peptide text is derived from it. The star is where a group is joined. NH(4-N(CH2CH2Cl)2-phenyl) = ClCCN(CCCl)c1ccc(N*)cc1; Cbz = O=C(OCc1ccccc1)*

Consider ten compounds from ChEMBL document CHEMBL3244147 (J Med Chem, 1978).

Data set [1] in a line: Toxicity in ip dosed CF1 mouse after 14 days of injection. Format: organism-based. Conditions: in vivo. A digest of the protocol: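 Female Carworth Farms mice, 16-20 g. Compound was suspended in 1% aqueous methylcellulose (ultrasonicated if insoluble) and diluted to doses of 4-324 mg/kg, given as 0.45 mL per mouse by a single intraperitoneal injection. Five mice per dose; survivors were counted at 14 days. LD50 is expressed in μmol/kg.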

Data set [2] relates to Sarcoma-180. The data set can be described thus: Antitumor activity against mouse Sarcoma 180 at 10 to 50% of LD50. The data set is classed as functional. A digest of the protocol:
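Mice carrying well-advanced Sarcoma-180 tumours received a single intraperitoneal dose.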

For data set [3], the system named is Sarcoma-180. The data set can be described thus: Drug metabolism assessed as mouse Sarcoma 180 homogenate-mediated compound disappearance after 24 hrs by TLC autoradiography. Format: ADME. Conditions: sarcoma-180, 24 h. A digest of the protocol:
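S-180 tumour tissue (0.85 g) was homogenised in cold pH 7.3 calcium acetate/DMSO buffer containing actidione, then spun at 5000 rpm for 10 min. The supernatant replaced enzyme in the collagenase-type assay with 14C-labelled substrate (2 mg/mL in DMSO) in 28% DMSO reaction mixture. Disappearance and products were read by TLC autoradiography.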

The subject of data set [4] is Liver. The data set can be described thus: Prodrug conversion in guinea pig liver homogenate assessed as release of labelled carbobenzyloxy-L-pro-lyl-L-leucine. Format: ADME, tissue-based, Cavia porcellus.
Data set [5] deals with Liver. The data set can be described thus: Prodrug conversion in rat liver homogenate assessed as cleavage of labelled compound. The data set is classed as ADME, tissue-based.
The nature of data set [6]: Prodrug conversion in pig liver homogenate assessed as cleavage of labelled compound. The data set is classed as ADME, tissue-based, Sus scrofa.
Data set [7] can be described thus: Prodrug conversion in pig liver homogenate assessed as release of labelled carbobenzyloxy-L-pro-lyl-L-leucine. The data set is classed as ADME, tissue-based, Sus scrofa.
Data set [8] has as its system Liver. In words: Prodrug conversion in rat liver homogenate assessed as release of labelled carbobenzyloxy-L-pro-lyl-L-leucine. The data set is classed as ADME, tissue-based.
Data set [9] can be described thus: Drug metabolism assessed as bacterial collagenase-mediated compound disappearance after 24 hrs by TLC autoradiography. Format: ADME. The procedure, abridged:
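14C-labelled substrate at 2 mg/mL in dimethyl sulfoxide. 0.3 mL of it was mixed with 0.95 mL of pH 7.3 barbiturate/acetate/NaCl buffer containing calcium acetate, actidione and DMSO; the reaction mixture was 28% DMSO. The buffer held 5 mg bacterial collagenase (375 units/mg). Controls had no enzyme, trypsin or bovine serum albumin. Products were followed by TLC autoradiography.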

Data set [10] relates to Liver. In words: Prodrug conversion in mouse liver homogenate assessed as release of labelled carbobenzyloxy-L-pro-lyl-L-leucine. Format: ADME, tissue-based.
The subject of data set [11] is Liver. In words: Prodrug conversion in mouse liver homogenate assessed as cleavage of labelled compound. Format: ADME, tissue-based.
Data set [12] deals with Liver. In words: Prodrug conversion in guinea pig liver homogenate assessed as cleavage of labelled compound. Format: ADME, tissue-based, Cavia porcellus.

In data set [1], `CC(C)C[C@H](NC(=O)[C@@H]1CCCN1C(=O)[C@@H](Cc1ccccc1)NC(=O)OC(C)(C)C)C(=O)NCC(=O)N1CCC[C@H]1C(=O)NCC(=O)Nc1ccc(N(CCCl)CCCl)cc1` gave an LD50 at 336 h of 105 µmol/kg.
Same read-out and setting: then `CC(C)C[C@H](NC(=O)[C@@H]1CCCN1C(=O)[C@@H](CCCCNC(=O)OC(C)(C)C)NC(=O)OC(C)(C)C)C(=O)NCC(=O)N1CCC[C@H]1C(=O)NCC(=O)Nc1ccc(N(CCCl)CCCl)cc1`, with 100 µmol/kg.
Still for that read-out and setting: then `CC(C)C[C@H](N)C(=O)NCC(=O)N1CCC[C@H]1C(=O)NCC(=O)Nc1ccc(N(CCCl)CCCl)cc1.O=C(O)C(F)(F)F` (H-LGPG-{NH(4-N(CH2CH2Cl)2-phenyl)}), with 10.4 µmol/kg.
As for `CC(C)C[C@H](NC(=O)[C@@H]1CCCN1C(=O)[C@H](N)CCCCN)C(=O)NCC(=O)N1CCC[C@H]1C(=O)NCC(=O)Nc1ccc(N(CCCl)CCCl)cc1.O=C(O)C(F)(F)F`, the LD50 at 336 h in data set [1] came to 78 µmol/kg. Further, the result with Sarcoma-180 [2] was inactive.
As for `CC(C)C[C@H](NC(=O)[C@@H]1CCCN1C(=O)[C@H](N)Cc1ccccc1)C(=O)NCC(=O)N1CCC[C@H]1C(=O)NCC(=O)Nc1ccc(N(CCCl)CCCl)cc1.O=C(O)C(F)(F)F`, the LD50 at 336 h in data set [1] amounted to 106 µmol/kg.
With `NCC(=O)N1CCC[C@H]1C(=O)NCC(=O)Nc1ccc(N(CCCl)CCCl)cc1.O=C(O)C(F)(F)F`, the LD50 at 336 h in [1] was found to be 19.7 µmol/kg.
In [1], `O=C(CNC(=O)[C@@H]1CCCN1C(=O)OCc1ccccc1)Nc1ccc(N(CCCl)CCCl)cc1` showed an LD50 at 336 h of 119 µmol/kg.
As to `CC(C)C[C@H](NC(=O)[C@@H]1CCCN1C(=O)OCc1ccccc1)C(=O)NCC(=O)N1CCC[C@H]1C(=O)NCC(=O)Nc1ccc(N(CCCl)CCCl)cc1` (Cbz-PLGPG-{NH(4-N(CH2CH2Cl)2-phenyl)}), the LD50 at 336 h in [1] came to 123 µmol/kg. Besides, in the data set with Sarcoma-180 [2], the outcome was inactive.
Regarding `CC(C)C[C@H](NC(=O)[C@@H]1CCCN1C(=O)O[14CH2]c1ccccc1)C(=O)NCC(=O)N1CCC[C@H]1C(=O)NCC(=O)Nc1ccc(N(CCCl)CCCl)cc1`, the Drug metabolism result (in the data set on Sarcoma-180 [3]; in the data set on Liver [4]; in the data set with Liver [5]; in [6]; in data set [7]; in the data set with Liver [8]) was “metabolite_detected” in each case. The Drug metabolism result (in data set [9]; in the data set on Liver [10]; in the data set on Liver [11]; in the data set on Liver [12]) was “metabolite_detected” in each case.
In [1], `CC(C)C[C@H](NC(=O)[C@@H]1CCCN1C(=O)[C@@H](C)NC(=O)OC(C)(C)C)C(=O)NCC(=O)N1CCC[C@H]1C(=O)NCC(=O)Nc1ccc(N(CCCl)CCCl)cc1` gave an LD50 at 336 h of 94.5 µmol/kg.
